A selection follows.
HKDC1 activator: HKDC1 hexokinase activators, primary screen, biochemical, fluorescence, uHTS. Q2TB90. recombinant HKDC1, G6PDH/diaphorase resazurin fluorescence; stronger effect = lower value. activity change, negative = activation, % at 20 µM. actives 0.056% (n = 340,000);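 active means activation of 40% or more at 20 µM, a change of -40% or lower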
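Signal: coupled resazurin-to-resorufin fluorescence, Ex 525/Em 613 nm. Test system: in-house human HKDC1 enzyme, G6PDH and diaphorase coupling enzymes. Quantity: HKDC1 5 µg/mL. Timing: 90 min reaction at room temperature, dark.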
Numbers without * were called inactive.

SMILES | HKDC1 activator
CCn1nc(-c2ccccc2)nc2c(=O)n(C)c(=O)nc1-2 | -83.0*
O=C1C=CC(=O)C=C1 | 48.3
Cc1cccc(N2C(=O)NC(=O)/C(=C\c3cc(C)n(-c4sc5c(c4C#N)CCCC5)c3C)C2=O)c1C | 72.4
COC(=O)C1CN(C#N)N(c2ccc(Cl)cc2)C12c1ccccc1-c1ccccc12 (stereo not given) | 87.2
COc1ccc(OC)c(N2C(=O)/C(=C/c3ccco3)C(=O)NC2=S)c1 | 82.3
